Data set [1] concerns HIV-1 RT multidrug-resistant (RTMDR) viral strain. Conditions: read-out: EC50 RTMDR (prior studies); same assays for leads and drugs; cited from earlier work.
Data set [2] in a line: Microsomal stability assay. Type of data set: in vitro ADME. The note with it: 1 μM compound, 0.1 mg/mL human liver microsomes, 37 °C.
Data set [3] in a line: CytoTox-Glo cytotoxicity assay. The class given is cell-based. Conditions: human, TZM-bl cells. Put shortly: (§1)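 Run alongside the antiviral assays. TZM-bl cells were cultured for one day with graded concentrations of test compound. Percent viable cells was determined with the CytoTox-Glo kit according to the manufacturer's protocol.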
For a further data set, the system named is HIV-1 IIIB (wt). As to the kind of experiment: HIV-1 infection assay using MT-2 cells. The class given is cell-based. A digest of the protocol:
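MT-2 cells (10^4/well) infected overnight with 100 TCID50 HIV-1 IIIB in RPMI 1640 plus 10% FBS, with or without graded concentrations of test compound. Medium then replaced with compound-free medium. On day 4 post-infection, supernatants mixed with equal volume 5% Triton X-100 and p24 antigen quantified by ELISA. EC50 calculated from percent inhibition of p24 production.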

Data set [4] has as its system HIV-1 NL4-3 (wild-type) virus. As to the kind of experiment: microbe, parasite or virus in culture. Type of data set: cell-based.
A further data set is described as follows: Log P measurement. Conditions: measured at pH7.4 by HPLC method, triplicate. The class given is physicochemical.
The test system of a further data set is TZM-bl cells. As to the kind of experiment: CytoTox-Glo cytotoxicity assay. Type of data set: cell-based. Conditions: one day, average of two independent tests. A digest of the protocol: as §1
For a further data set, the system named is HIV-1 NL4-3 K101E mutant. The class given is cell-based. The note with it: TZM-bl cells; for Resistance fold change K101E: versus NL4-3(wt); for EC50: read-out: EC50 K101E.
In data set [5] the test system is HIV-1 RTMDR (RT L74V, M41L, V106A, T215Y). Type of data set: cell-based. Conditions: TZM-bl cells; for Resistance fold change RTMDR: versus NL4-3(wt); for EC50: read-out: EC50 RTMDR.
The nature of data set [6]: Aqueous solubility measurement. Conditions: triplicate; for Aqueous solubility pH 2.0: pH 2.0, HPLC method; for Aqueous solubility pH 7.4: pH 7.4, HPLC method. Type of data set: physicochemical.
A further data set relates to HIV-1 NL4-3 E138K mutant. Type of data set: cell-based. The note with it: TZM-bl cells; for Resistance fold change E138K: versus NL4-3(wt); for EC50: read-out: EC50 E138K.
The test system of data set [7] is HIV-1 A17 (K103N and Y181C). Type of data set: cell-based. Conditions: MT-2 cells; for Resistance fold change A17: versus IIIB (wt); for EC50: read-out: EC50 A17.
The test system of data set [8] is HIV-1 wild-type and resistant viral strains with RTMDR, K101E or E138K mutation. As to the kind of experiment: Text summary: antiviral potency over wild-type and resistant strains. The class given is cell-based.
The mark [9] stands for this setting: read-out: EC50 (NL4-3 infection of TZM-bl cells), mean ± SD, at least three independent experiments.
Setting [10] is: read-out: EC50 NL4-3(wt), TZM-bl cells, Table 2.
Setting [11] is: read-out: EC50 IIIB (wt), MT-2 cells.

Values joined by “and” are separate entries in the source; they are usually repeats but may differ in a detail not shown here. Equal entries are not always repeated. Where two headings read alike, the source gives them in different places.

By EC50 is commonly meant the concentration giving half of the maximal effect. As for `Cc1cc(C#N)cc(C)c1Oc1nc(Nc2ccc(C#N)cc2)nc(N)c1Br` [1a, etravirine], in data set [1], the EC50 is 1 nM.
Usually CC50 stands for the concentration at which the toxic effect on the cells reaches its halfway point. The low end stands for greater toxicity to the cells, the high end for lower toxicity to the cells. Regarding `Cc1cc(/C=C/C#N)cc(C)c1Nc1ccnc(Nc2ccc(C#N)cc2)n1` [1b, rilpivirine, reference compound], the “HLM t1/2” value in data set [2] is 39.52 min. This compound also yielded a CC50 at 1 day in data set [3] of 19400 nM. Further, the 50% effective concentration (EC50) was 0.49 nM with HIV-1 IIIB (wt) (Human immunodeficiency virus 1, IIIB, MT2, read-out: EC50 IIIB (wt)); 0.44 nM in [4] (Human immunodeficiency virus 1, NL43, TZM-bl, read-out: EC50 NL4-3(wt)); 0.49 nM in data set [1].
Broadly, the log P is the decadic logarithm of the partition coefficient of the neutral form, usually between octanol and water. High values mean a more lipophilic compound, low ones a more hydrophilic compound. On to `N#Cc1ccc(Nc2nc(Oc3c(F)cccc3F)ccc2N)cc1` [6a, N^2-(4′-Cyanophenyl)amino-6-(2”,6”-difluoro)phenoxypyridin-3-amine], for which the “HLM t1/2” value in [2] was 44.01 min. In the data set “Log P measurement”, the “log P” value is more than 5. The compound further came in with a 50% cytotoxic concentration (CC50) with TZM-bl cells of 19200 nM. In the data set on HIV-1 NL4-3 K101E mutant, the “Resistance fold change K101E” value stood at 7.82. Moreover, the concentration giving a half-maximal response (EC50) in the data set with HIV-1 NL4-3 K101E mutant was 53 nM; in data set [5], 3.55 nM; in [4] (setting [9]), 6.78 ± 1.18 nM; in data set [4] (setting [10]), 6.78 nM; in the data set on HIV-1 NL4-3 E138K mutant, more than 29 nM. Also, in [5], the “Resistance fold change RTMDR” value was found to be 0.52. Besides, the “Aqueous solubility pH 2.0” value in data set [6] is 8.42 μg/mL. Also, the “Aqueous solubility pH 7.4” value in data set [6] was found to be 1.58 μg/mL. In the data set on HIV-1 NL4-3 E138K mutant, the “Resistance fold change E138K” value is 4.3.
For the compound `N#C/C=C/c1cc(F)c(Oc2ccc(N)c(Nc3ccc(C#N)cc3)n2)c(F)c1` [6g, (E)-N^2-(4′-Cyanophenyl)amino-6-(4”-cyanovinyl-2”,6”-difluoro)phenoxypyridin-3-amine], the “HLM t1/2” value in data set [2] is reported as 76.46 min. Besides, in “Log P measurement”, the lipophilicity (log P) was determined as 3.48. The cytotoxic concentration (CC50) in the data set on TZM-bl cells was 11000 nM. For the same compound, the “Resistance fold change K101E” value in the data set on HIV-1 NL4-3 K101E mutant was 9.6. The EC50 in the data set with HIV-1 NL4-3 K101E mutant was 7.2 nM; in the data set with HIV-1 IIIB (wt) (setting [11]), 1.11 nM; in data set [5], 34.7 nM; in [7], more than 500 nM; in data set [4] (setting [9]), 0.75 ± 0.18 nM; in data set [4] (setting [10]) it was 0.75 nM. Besides, in the data set on HIV-1 NL4-3 E138K mutant, the EC50 was found to be 7.71 nM. Besides, the “Resistance fold change RTMDR” value in data set [5] was 46.3. The “Resistance fold change A17” value in data set [7] is more than 450. In data set [6], the “Aqueous solubility pH 2.0” value turned out to be 1.27 μg/mL. Further, the “Aqueous solubility pH 7.4” value in [6] was 0.72 μg/mL. In addition, the “Resistance fold change E138K” value in the data set with HIV-1 NL4-3 E138K mutant worked out at 10.3.
As to `N#Cc1ccc(Nc2nc(Oc3c(Br)cc(C#N)cc3Br)ccc2N)cc1` [8a, 6-(4”-Cyano-2”,6”-dibromo)phenoxy-N^2-(4′-cyanophenyl)pyridin-2,3-diamine], the “HLM t1/2” value in [2] was found to be 41.66 min. Moreover, the “log P” value in “Log P measurement” is on record as 3.30. The compound further returned a half-maximal cytotoxic concentration (CC50) in the data set with TZM-bl cells of 13200 nM. Moreover, the “Resistance fold change K101E” value with HIV-1 NL4-3 K101E mutant was found to be 3.3. Further, the EC50 in the data set with HIV-1 NL4-3 K101E mutant is 3.09 nM; in the data set on HIV-1 IIIB (wt) (setting [11]) it was 12.4 nM; in [5], 2.47 nM; in data set [7] it was 384 nM; in data set [4] (setting [9]), 0.99 nM and 0.93 nM; in [4] (setting [10]) it was 0.93 nM. Moreover, in the data set on HIV-1 NL4-3 E138K mutant, the 50% effective concentration (EC50) worked out at 5.44 nM. Also, the “Resistance fold change RTMDR” value in data set [5] is 2.6. Besides, the “Resistance fold change A17” value in data set [7] was found to be 30.8. The “Aqueous solubility pH 2.0” value in data set [6] turned out to be 0.79 μg/mL. Further, in [6], the “Aqueous solubility pH 7.4” value is 0.72 μg/mL. For the same compound, the “Resistance fold change E138K” value in the data set with HIV-1 NL4-3 E138K mutant came to 5.8.
With `N#C/C=C/c1cc(Br)c(Oc2ccc(N)c(Nc3ccc(C#N)cc3)n2)c(Br)c1` [8b, (E)-N^2-(4′-Cyanophenyl)amino-6-(4”-cyanovinyl-2”,6”-dibromo)phenoxypyridin-3-diamine], the “HLM t1/2” value in [2] is recorded as 21.87 min. In addition, the log partition coefficient (log P) in “Log P measurement” turned out to be 3.55. The same compound returned a CC50 in the data set on TZM-bl cells of 8220 nM. The “Resistance fold change K101E” value in the data set on HIV-1 NL4-3 K101E mutant came to 23.1. Moreover, the EC50 is 7.63 nM in the data set with HIV-1 NL4-3 K101E mutant; 3.04 nM with HIV-1 IIIB (wt) (setting [11]); 0.74 nM in data set [5]; 200 nM in data set [7]; 0.33 ± 0.09 nM in [4] (setting [9]); 0.33 nM in [4] (setting [10]). For the same compound, in the data set with HIV-1 NL4-3 E138K mutant, the EC50 was determined as 4.11 nM. In addition, the “Resistance fold change RTMDR” value in [5] came out at 2.2. The “Resistance fold change A17” value in data set [7] was found to be 65.7. For the same compound, the “Aqueous solubility pH 2.0” value in data set [6] is on record as 0.63 μg/mL. Moreover, in data set [6], the “Aqueous solubility pH 7.4” value was determined as 0.62 μg/mL. Also, the “Resistance fold change E138K” value with HIV-1 NL4-3 E138K mutant stood at 12.4.
`COc1cc(/C=C/C#N)cc(Br)c1Oc1ccc(N)c(Nc2ccc(C#N)cc2)n1` [8c, (E)-6-(2”-Bromo-4”-cyanovinyl-6”-methoxy)phenoxy-N^2-(4′-cyanophenyl) pyridin-2,3-diamine]: the “HLM t1/2” value in data set [2] was 54.7 min and 54.71 min. For the same compound, in the data set “Log P measurement”, the “log P” value was 3.31. In the data set on TZM-bl cells, this compound had a half-maximal cytotoxic concentration (CC50) of 21000 nM. Further, in the data set on HIV-1 NL4-3 K101E mutant, the “Resistance fold change K101E” value is recorded as 1.2. In addition, the 50% effective concentration (EC50) with HIV-1 NL4-3 K101E mutant stood at 3.9 nM; in the data set with HIV-1 IIIB (wt) (setting [11]), 4.53 nM; in [5], 3.46 nM; in data set [7] it was 84.4 nM; in data set [4] (setting [9]), 3.25 ± 0.89 nM; in data set [4] (setting [10]) it was 3.25 nM. For the same compound, the EC50 in the data set on HIV-1 NL4-3 E138K mutant was determined as 6.93 nM. In addition, the “Resistance fold change RTMDR” value in data set [5] came out at 1.1. Moreover, the “Resistance fold change A17” value in data set [7] is given as 18.6. Besides, in data set [6], the “Aqueous solubility pH 2.0” value was found to be 0.82 μg/mL. Besides, the “Aqueous solubility pH 7.4” value in data set [6] is listed as 0.50 μg/mL. Moreover, the “resistance fold change (RFC), range over resistant strains” value in data set [8] was 1.1–2.1. Moreover, in the data set on HIV-1 NL4-3 E138K mutant, the “Resistance fold change E138K” value turned out to be 2.1.
Take `N#C/C=C/c1cc(Cl)c(Oc2ccc(N)c(Nc3ccc(C#N)cc3)n2)c(Cl)c1` [8d, (E)-N^2-(4′-Cyanophenyl)amino-6-(4”-cyanovinyl-2”,6”-dichloro)phenoxypyridin-3-amine]: the “HLM t1/2” value in data set [2] is recorded as 39.61 min. For the same compound, the “log P” value in “Log P measurement” is more than 5. In the data set on TZM-bl cells, this compound had a cytotoxic concentration (CC50) of 10700 nM. Moreover, the EC50 in [4] (setting [9]) was 8.14 ± 2.49 nM. Further, in data set [6], the “Aqueous solubility pH 2.0” value worked out at 0.81 μg/mL and the “Aqueous solubility pH 7.4” value amounted to 0.70 μg/mL.

Source of the values: article PMC4085996 (ChemMedChem, 2014).
